Source: publication PMC2764298 (Biochemical and biophysical research communications, 2009)

Tests used:
P-gp [1] = target: T1, P-gp (Homo sapiens, UniProt P08183); experiment: rhodamine 123 accumulation assay by flow cytometry in MCF-7/DX1 cells; type: cell-based
Method in brief: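 P-gp-overexpressing MCF-7/DX1 breast adenocarcinoma cells, maintained with 1 µM doxorubicin. 125,000 cells in suspension loaded with 0.5 µg/mL (1.3 µM) rhodamine 123, alone or with test compound, 30–40 min, 37°C. Pelleted, then re-incubated 30–40 min, 37°C in fresh medium with test compound or 1 µM GF120918. Resuspended in ice-cold PBS pH 7.4; 488 nm laser, 530 band-pass (FL1), 10,000 cells/point. IC50 fitted from concentration series.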

P-gp ATPase activity = P-gp ATPase activity (Homo sapiens, UniProt P08183); experiment: P-gp ATPase assay, crude High Five insect cell membranes; type: biochemical; conditions: Pi release
Sequence of P-gp ATPase activity (P08183 whole entry): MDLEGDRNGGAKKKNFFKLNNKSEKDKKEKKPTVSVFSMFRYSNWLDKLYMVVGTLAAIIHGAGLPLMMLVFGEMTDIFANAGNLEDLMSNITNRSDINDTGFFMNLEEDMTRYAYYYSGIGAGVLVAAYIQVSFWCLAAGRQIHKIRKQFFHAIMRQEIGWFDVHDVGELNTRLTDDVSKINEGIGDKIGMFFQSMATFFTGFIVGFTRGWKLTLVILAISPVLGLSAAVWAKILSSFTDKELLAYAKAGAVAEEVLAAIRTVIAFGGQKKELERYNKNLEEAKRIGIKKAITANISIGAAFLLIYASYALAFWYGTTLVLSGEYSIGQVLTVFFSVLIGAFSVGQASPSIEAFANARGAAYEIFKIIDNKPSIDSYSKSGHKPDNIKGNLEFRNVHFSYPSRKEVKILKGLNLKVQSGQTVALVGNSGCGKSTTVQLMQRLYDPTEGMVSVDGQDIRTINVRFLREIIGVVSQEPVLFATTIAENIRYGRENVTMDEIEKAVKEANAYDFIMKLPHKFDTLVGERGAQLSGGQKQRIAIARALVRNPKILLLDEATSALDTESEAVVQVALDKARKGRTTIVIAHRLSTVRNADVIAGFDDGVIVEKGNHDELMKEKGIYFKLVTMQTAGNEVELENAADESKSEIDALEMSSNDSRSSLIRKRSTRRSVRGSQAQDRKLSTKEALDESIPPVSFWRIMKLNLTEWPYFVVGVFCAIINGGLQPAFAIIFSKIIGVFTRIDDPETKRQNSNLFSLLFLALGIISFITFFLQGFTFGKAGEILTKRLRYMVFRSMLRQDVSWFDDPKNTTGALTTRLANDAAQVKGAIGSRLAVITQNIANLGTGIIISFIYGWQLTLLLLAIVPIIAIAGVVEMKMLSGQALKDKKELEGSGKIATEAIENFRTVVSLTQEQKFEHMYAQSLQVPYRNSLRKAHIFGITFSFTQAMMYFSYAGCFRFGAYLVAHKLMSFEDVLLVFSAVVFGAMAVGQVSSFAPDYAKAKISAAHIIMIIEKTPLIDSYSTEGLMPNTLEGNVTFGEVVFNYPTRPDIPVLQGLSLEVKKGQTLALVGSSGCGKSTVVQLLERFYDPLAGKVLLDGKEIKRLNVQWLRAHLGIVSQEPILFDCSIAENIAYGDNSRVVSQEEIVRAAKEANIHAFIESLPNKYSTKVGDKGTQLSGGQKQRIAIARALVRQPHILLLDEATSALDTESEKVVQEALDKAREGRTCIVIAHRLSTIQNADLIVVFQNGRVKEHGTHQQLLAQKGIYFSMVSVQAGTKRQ

P-gp [2] = target: T1, P-gp; experiment: [3H]daunomycin radioactive substrate accumulation assay in MCF-7/DX1 cells; type: cell-based; conditions: read-out: IC50, cellular accumulation of [3H]daunomycin, [3H]daunomycin 0.25 µCi/mL, scintillation counting

T1 sequence (P08183 whole entry): as above

Structure (SMILES)	more active than the known P-gp inhibitor GF120918 (rhodamine 123 accumulation) (P-gp [1]; MCF-7/DX1 cells, both at 1 µM)	effect on P-gp ATPase activity at low concentrations (P-gp ATPase activity; Gal-2 < 1 µM)	effect on P-gp ATPase activity at higher concentrations (P-gp ATPase activity; Gal-2 > 5 µM)	IC50 (P-gp [2])	IC50 (P-gp [1])
COc1ccc2c3c1O[C@H]1C[C@@H](OC(=O)CCCCCCCCC(=O)O[C@H]4C=C[C@@]56CCN(C)Cc7ccc(OC)c(c75)O[C@H]6C4)C=C[C@@]31CCN(C)C2 [Gal-2]	approximately 20%	stimulated ATPase activity	ATPase stimulation was found to decrease in a concentration-dependent manner	2000 ± 400 nM	–
COc1ccc2c3c1O[C@H]1C[C@@H](O)C=C[C@@]31CCN(C)C2 [galantamine, reference compound]	–	–	–	–	> 100000 nM
